ChEMBL document CHEMBL1131714, “Piperidine-renin inhibitors compounds with improved physicochemical properties” (Bioorg Med Chem Lett, 1999)

What was measured:
[1] = target: T1, Renin (Homo sapiens, UniProt P00797); test: Inhibitory activity against human plasma renin; type: cell-free
T1 sequence (P00797 whole entry): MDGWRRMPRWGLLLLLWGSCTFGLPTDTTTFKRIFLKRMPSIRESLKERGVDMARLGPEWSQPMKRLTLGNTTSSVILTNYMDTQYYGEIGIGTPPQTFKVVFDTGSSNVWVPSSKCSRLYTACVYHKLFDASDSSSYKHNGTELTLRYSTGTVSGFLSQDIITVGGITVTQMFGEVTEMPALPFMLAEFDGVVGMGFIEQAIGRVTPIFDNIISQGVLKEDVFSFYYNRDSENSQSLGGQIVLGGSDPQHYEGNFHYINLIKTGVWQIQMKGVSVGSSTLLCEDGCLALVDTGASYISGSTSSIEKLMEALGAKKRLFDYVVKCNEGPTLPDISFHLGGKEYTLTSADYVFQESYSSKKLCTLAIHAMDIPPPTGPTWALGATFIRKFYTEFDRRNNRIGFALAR

[2] = target: T1, Renin; test: Inhibitory activity against purified recombinant human renin
[3] = Distribution coefficient at pH 7.4; type: physicochemical; conditions: RP-HPLC, read-out: Log Kw
In short: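 Log Kw read as log D by HPLC in 20 mM MOPS buffer, pH 7.4, on an LC-ABZ column ([…]) fitted with an LC-ABZ precolumn (20x46 mm).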

IC50 [1] | IC50 [2] | chromatographic logD [3] | SMILES
10000 nM | 9 nM | – | O[C@H]1CNC[C@H](OCc2ccc3ccccc3c2)[C@H]1c1ccc(OCCCOCc2ccccc2)cc1 (racemic)
160 nM | 4 nM | – | COc1ccccc1COCCCOc1ccc([C@H]2CCNC[C@@H]2OCc2ccc3cccnc3c2)cc1 (racemic)
1400 nM | 6.4 nM | 4.9 | O[C@@H]1CNC[C@H](OCc2ccc3ccccc3c2)[C@H]1c1ccc(OCCCOCc2ccccc2)cc1 (racemic)
12 nM | 0.087 nM | 5.4 | COc1ccccc1COCCCOc1ccc([C@H]2CCNC[C@@H]2OCc2cc(OC)c3ccccc3c2OC)cc1 (racemic)
110 nM | 0.5 nM | 4.7 | COc1ccccc1COCCCOc1ccc([C@H]2CCNC[C@@H]2OCc2cc(OC)c3ccccc3c2OC)cn1 (racemic)
160 nM | 10 nM | 4.1 | COc1ccccc1COCCCOc1ncc([C@H]2CCNC[C@@H]2OCc2cc(OC)c3ccccc3c2OC)cn1 (racemic)
1400 nM | 22 nM | – | c1ccc(COCCCOc2ccc([C@H]3CCNC[C@@H]3OCc3ccc4cc(OCCN5CCOCC5)ccc4c3)cc2)cc1 (racemic)
190 nM | 0.92 nM | – | c1ccc(COCCCOc2ccc([C@H]3[C@H](Cn4cncn4)CNC[C@@H]3OCc3ccc4ccccc4c3)cc2)cc1 (racemic)
1300 nM | 5 nM | – | c1ccc(COCCCOc2ccc([C@H]3CCNC[C@@H]3OCc3ccc4ccccc4c3)cc2)cc1 (racemic)
7100 nM | 590 nM | 5.1 | c1ccc(COCCCOc2ccc([C@H]3CCNC[C@@H]3OCc3ccc4ccccc4c3)cn2)cc1 (racemic)
380 nM | 1.8 nM | – | c1ccc(COCCCOc2ccc([C@@H]3[C@@H](OCc4ccc5ccccc5c4)CNC[C@H]3OCCN3CCOCC3)cc2)cc1 (racemic)
8200 nM | 820 nM | 4.4 | c1ccc(COCCCOc2ncc([C@H]3CCNC[C@@H]3OCc3ccc4ccccc4c3)cn2)cc1 (racemic)
810 nM | 12 nM | – | c1ccc(COCCCOc2ccc([C@H]3CCNC[C@@H]3OCc3ccc4cccnc4c3)cc2)cc1 (racemic)
330 nM | 5.1 nM | – | c1ccc(COCCCOc2ccc([C@H]3CCNC[C@@H]3OCc3ccc4c(c3)NCCC4)cc2)cc1 (racemic)
37 nM | 0.67 nM | 3.8 | COc1ccccc1COCCCOc1ccc([C@H]2CCNC[C@@H]2OCc2ccc3c(c2)NCCC3)cc1 (racemic)
490 nM | 0.4 nM | 5.8 | c1ccc(COCCCOc2ccc([C@H]3[C@H](CSc4ccncc4)CNC[C@@H]3OCc3ccc4ccccc4c3)cc2)cc1 (racemic)
110 nM | 8 nM | 3.9 | COc1ccccc1COCCCOc1ccc([C@H]2CCNC[C@@H]2OCc2ccc3ccc(=O)[nH]c3c2)cc1 (racemic)
130 nM | 12 nM | 5.6 | c1ccc(COCCCOc2ccc([C@H]3CCNC[C@@H]3OCc3ccc4ccc(OCCN5CCOCC5)cc4c3)cc2)cc1 (racemic)
160 nM | 3.3 nM | – | c1ccc(COCCCOc2ccc([C@H]3[C@H](COCCN4CCOCC4)CNC[C@@H]3OCc3ccc4ccccc4c3)cc2)cc1 (racemic)
1900 nM | 2.3 nM | – | O=S(=O)(O)OC[C@@H]1CNC[C@H](OCc2ccc3ccccc3c2)[C@H]1c1ccc(OCCCOCc2ccccc2)cc1 (racemic)
